A short description of the data set: Toxicity liver stage against HepG2, at 10uM. It is filed as cell-based. More on the design: test concentration 10 uM, cell line HepG2-A16-CD81EGFP. The conditions noted are these: human, HepG2-A16-CD81EGFP cells; read-out: INHIBITION
In a few lines: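 Uninfected HepG2-A16-CD81EGFP cells, 3 × 10^3 per well, 1536-well, plated on prespotted compound at 10 μM final, parasite-free screening media added to match infected plates; puromycin 10 μM positive, DMSO 0.5% negative; run in parallel with 48 h PbLuc assay at 37 °C, 5% CO2; viability by CellTiter-Glo luminescence, normalized to controls.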
For `Cn1ncc2c1NC(=O)CC2c1cccs1` (stereo not drawn), the cytotoxicity at 10 µM was -0.585%. Take `O=S(=O)(c1cccc(F)c1)N1C[C@@H]2COC[C@]2(COCC2CC2)C1`: the cytotoxicity at 10 µM was determined as 12.5%. In the case of `COc1ccc(OCC(=O)n2nc(C)c(C)c2C)cc1`, the cytotoxicity at 10 µM is -6.32%. With `O=C(c1ccco1)N1CCC2(CCC(=O)N2Cc2cccc(F)c2)CC1`, the cytotoxicity at 10 µM was determined as 2.84%. `CC(C)C(=O)N1CCC2(CCCN(CCOc3ccccc3)C2)C1` (stereo not drawn): the cytotoxicity at 10 µM was determined as 6.71%. For `CCCNC(=O)C1(Cc2cc(-c3ccccc3)no2)CCN(C(C)=O)C1` (stereo not drawn), the cytotoxicity at 10 µM is 6.6%. As to `Cc1cc(C)n(Cc2cccc(C(=O)N3CCOCC3(C)C)c2)n1`, the cytotoxicity at 10 µM is -3.51%. Then `N#Cc1cnc2c(F)cc(F)cc2c1NC1CCN(CC(N)=O)CC1`, with -2.89%; and `CN(C)c1ccc(CNC(=O)Nc2ccc(S(=O)(=O)C(F)F)cc2)cc1`, with 9.25%.

As for `O=C(CCc1cc(Br)cs1)NCCCn1ccnc1`, the cytotoxicity at 10 µM amounted to 1.08%. Then `NC(=O)C(NC(=O)c1ccc(NC2CC2)nc1)c1ccccc1` (stereo not drawn), with 10.8%. Then `CCSCc1ccnc(NC(=O)C2CCCO2)c1` (stereo not drawn), with 5.39%; and `CC(=O)c1cc(Br)cc(F)c1OCC(=O)NC1CC1`, with -6.16%; and `COC(=O)c1ccc(NC(C)c2ccc3c(c2)CC(=O)N3)nn1` (stereo not drawn), with 3.82%.

Turning to `CN1CCOC(CNC(=O)CCCc2ccccc2)C1` (stereo not drawn), the cytotoxicity at 10 µM is -0.95%. Then `Cc1nc(CN2CCN(c3ccc(SC(C)C)nn3)CC2)cs1`, with 5.71%.

Consider `CCOc1ccc(Cl)c(C(=O)N2CCCC(c3cc(C)[nH]n3)C2)n1` (stereo not drawn), for which the cytotoxicity at 10 µM is 8.83%. Turning to `COC1CCN(c2ccc(F)cc2CN(C)CC(N)=O)CC1`, the cytotoxicity at 10 µM is -6.91%. Then `CN(CCNC(=O)c1ccnc(-n2ccnc2)c1)C1CC1`, with 3.31%; and `CCS(=O)(=O)CC(=O)NC(C)c1ccccc1Oc1ccccc1` (stereo not drawn), with -2.97%; and `c1coc(-c2nc(CN3CCOC(Cn4cccn4)C3)cs2)c1` (stereo not drawn), with -6.45%. Then `CC1CCCCN1CCNC(=O)c1ccccc1N1CCOCC1` (stereo not drawn), with -4.14%; and `CNC(=O)COc1ccc(CNCc2cc(F)ccc2F)cc1`, with 3.53%. Then `Cc1nc(-c2ccsc2)ccc1C(=O)N(C)CC(F)(F)F`, with -1.54%; and `CC(=O)c1ccc(C(=O)NCC2Cc3ccccc3O2)s1` (stereo not drawn), with 3.82%; and `NCc1csc(CCc2ccccc2)n1`, with -0.138%. As for `CN(CCC#N)C(=O)CN(C1CC1)C1CCc2ccccc21` (stereo not drawn), the cytotoxicity at 10 µM is -4.74%. Consider `COCCCn1ccc(NC(=O)NCCc2cccnc2)n1`, for which the cytotoxicity at 10 µM is -0.996%. For `Cc1ccc(-c2nnc(C(C)NCCn3cc(C)cn3)o2)cc1` (stereo not drawn), the cytotoxicity at 10 µM was -15.8%. Then `Cc1cccc(CNCC2COC3(CCCCC3)O2)c1C` (stereo not drawn), with -139%. For the molecule `CS(=O)(=O)CCNC(=O)N(Cc1ccoc1)C1CCCCC1`, the cytotoxicity at 10 µM is 5.72%. Take `NC(=O)CN1CCCN(C(=O)COc2cccc(F)c2)CC1`: the cytotoxicity at 10 µM was -1.97%. Then `CN(C)C(=O)N1CCN(c2cc(N3CCCC3CO)ncn2)CC1` (stereo not drawn), with -1.81%. Take `CCCNC(=O)C1CCN(CC(O)c2ccccc2C(F)(F)F)CC1` (stereo not drawn): the cytotoxicity at 10 µM was 3.21%. Then `Cc1nc(C)c(COc2ccc(N(C)S(C)(=O)=O)cc2)s1`, with 23.2%; and `Cc1ccc(NCc2cc(C#N)ccc2F)cc1-n1nnnc1C`, with -1.66%; and `O=C(Nc1ccnn1Cc1ccccc1Cl)C1CCS(=O)(=O)C1` (stereo not drawn), with -3.95%. On to `N#CC1C(=O)Nc2c(cnn2C2CCCC2)C12CCCC2` (stereo not drawn), for which the cytotoxicity at 10 µM is -7.54%. Then `Cn1cc(CCCNC(=O)NC2CCN(CC(F)(F)F)C2=O)cn1` (stereo not drawn), with 6.51%; and `c1cncc(-c2ccnn2CN2CCOCC2)c1`, with 3.44%. Then `Cc1cc(CN(C)C2CCCN(c3cccnn3)C2)on1` (stereo not drawn), with 16%; and `CCN(CC)C(=O)CCNC(=O)N1CCC(c2ccccc2)C1` (stereo not drawn), with -3.26%.

For `Cn1ccc(C(=O)N2CCC3(CC2)CC(Nc2cnccn2)CO3)n1` (stereo not drawn), the cytotoxicity at 10 µM was 4.35%. Then `CN(C)CCOCC1CN(CCN(C)C)Cc2ccnn2C1` (stereo not drawn), with 0.656%; and `O=C(c1ccncc1)N1CCN2C[C@H](Oc3cccnc3)C[C@H]2C1`, with 2.83%. Then `CCOC(=O)CNc1nc(COC)nc2c1cnn2C`, with 9%; and `COc1ccc(OCc2cc(C(=O)N3CCC(O)CC3)n[nH]2)c(Cl)c1`, with -1.69%; and `Cc1csc(CN(C)CCOc2ccccc2)n1`, with -3.18%. With `CC(C)n1ccnc1C1CCCN(Cc2ccc(F)c(F)c2)C1` (stereo not drawn), the cytotoxicity at 10 µM worked out at 3.89%.

As to `O=C(c1cc(=O)[nH][nH]1)N1CCCC2(CCC(=O)N(C3CCCC3)C2)C1` (stereo not drawn), the cytotoxicity at 10 µM is 0.988%. Then `Cc1ccc([C@@H]2CN(C(=O)c3cc(C)n[nH]3)C[C@H]2NC(=O)C2CC2)cc1`, with -7.77%; and `CCOCCNC(=O)c1cccc(S(=O)(=O)NC[C@@H]2C[C@H](F)CN2)c1`, with -18.8%; and `Cc1cc(C(=O)N2CCN(C(=O)CC(C)C)[C@@H]3CS(=O)(=O)C[C@@H]32)no1`, with -5.45%.

Regarding `COCc1ncc(-c2nccn2CCS(C)(=O)=O)cn1`, the cytotoxicity at 10 µM is -17.2%. Then `O=C1CCCCCN1Cc1cccc(OC(F)F)c1`, with -6.4%; and `COc1cccc(C2CCN2C(=O)c2cnccn2)c1` (stereo not drawn), with 12.2%; and `O=C(c1coc(COc2ccccc2F)n1)N1CCCO1`, with 6.29%. As to `CCn1nc(C)c(NC(=O)CN2CCN(C(C)=O)CC2)c1C`, the cytotoxicity at 10 µM is -6.67%. In the case of `CN1CCCCCC1C(=O)NCCCn1ncc2ccccc21` (stereo not drawn), the cytotoxicity at 10 µM was -1.43%.

In the case of `CC(=O)N1CCCn2nc(CNS(=O)(=O)Cc3ccccc3)cc2C1`, the cytotoxicity at 10 µM is -6.19%. `CC(=O)NCC1CCC2(CCN(c3ncc(C)cn3)CC2)O1` (stereo not drawn): the cytotoxicity at 10 µM was -3.09%. Then `COCCN1CCN(Cc2ccc(OCc3nccn3C)cc2)CC1`, with -7.11%; and `Cc1cc(C)c(CNC(=O)N(C)Cc2cccc(C#N)c2)c(=O)[nH]1`, with -5.49%.

As to `Cc1ncc2c(n1)CN(CC(=O)NCCOc1ccccc1)CC2`, the cytotoxicity at 10 µM was -8.66%. In the case of `Cc1nc(CN2CCc3nn(C)c(=O)cc3C2)oc1C`, the cytotoxicity at 10 µM was -2.74%.

Consider `Cc1ccc(-c2nc(C(=O)N3CCOCC3)cs2)c(C)c1`, for which the cytotoxicity at 10 µM turned out to be 0.22%.

On to `CC(C)c1ccc(OCCC(=O)N2CCCN(C(N)=O)CC2)cc1`, for which the cytotoxicity at 10 µM is -15.5%. Then `Cn1cc(C(=O)NCC2CCN(C(=O)NC3CCCCC3)CC2)cn1`, with -4.92%; and `Cc1ccc(-c2n[nH]cc2CNCC2CCN(CC(C)O)CC2)cc1` (stereo not drawn), with -16.6%; and `Cc1nn(C)c(Cl)c1C1CCCN1C(=O)c1ccnn1C` (stereo not drawn), with -4.87%. `CC1CCCN(C(=O)CNC(=O)c2ccoc2)C1` (stereo not drawn): the cytotoxicity at 10 µM is -0.775%. For `CN(Cc1ccc(F)cc1)C(=O)CN1CCOC(Cn2cccn2)C1` (stereo not drawn), the cytotoxicity at 10 µM is 2.2%.

With `CCn1ccnc1CN1CCCN(C(=O)c2cnc(C)cn2)CC1`, the cytotoxicity at 10 µM is -12.3%. For `Cc1nc(CN2CCCN(C(=O)c3c(C)oc(C)c3C)CC2)cs1`, the cytotoxicity at 10 µM was -14%.

As to `Cc1nc(C)c(CN2CCOC(CN(C)c3cccnn3)C2)s1` (stereo not drawn), the cytotoxicity at 10 µM was -7.16%. Then `CCOCC(O)CN1CCN(C(=O)c2cccc3[nH]ncc23)CC1` (stereo not drawn), with -12.8%; and `COc1ccc(Cl)cc1C(=O)N(C)Cc1cc(C)on1`, with -22.9%; and `O=C(CN1CCN(c2ccc3nncn3n2)CC1)NC1CCCCC1`, with -12.6%. Then `Cc1noc(C2CCN(C(=O)CCNc3ncccn3)CC2)n1`, with -6.38%; and `Cc1ccc(SCC(=O)NS(=O)(=O)c2ccc3c(c2)OCCO3)cc1`, with -22.1%; and `COc1ccccc1OCCN1CCCC(c2cc(C(N)=O)[nH]n2)C1` (stereo not drawn), with 3.71%. `COc1ccnc(N2CCN(C(=O)Cc3ccc(C)s3)CC2)n1`: the cytotoxicity at 10 µM is 0.818%. `Cc1ccccc1CN(C)Cc1nc2c(cnn2C)c(=O)[nH]1`: the cytotoxicity at 10 µM was 2.51%.

Turning to `Nc1ccc(-c2cnc(C3CCCN3)cn2)cn1` (stereo not drawn), the cytotoxicity at 10 µM stood at 2.19%. As to `CCN(CC)C(=O)CN1CCc2c(nc(C3CCNCC3)nc2NC)C1`, the cytotoxicity at 10 µM was 5.07%.

Consider `N[C@@H](Cc1ccccc1)c1nnc(S(=O)(=O)Cc2cccc(Cl)c2)o1`, for which the cytotoxicity at 10 µM is 7.87%. On to `COc1ccc(C[C@H]2CN(c3nnc(C)s3)CC[C@@H]2OC)cc1`, for which the cytotoxicity at 10 µM is -3.23%. Then `O=C(c1ccco1)N1CCc2c(COCC3CC3)cncc2C1`, with -71.3%; and `CC(C)n1nc(CNc2ncccn2)c2c1CN(C)CC2`, with -142%. Then `Cc1noc(C)c1CN1CC[C@H]2OCC[C@@H](C(=O)NCC3CC3)[C@@H]2C1`, with -8.55%; and `COCC(=O)Nc1ccc2c(c1)C1(CCOCC1)CN2CCF`, with -99.6%; and `O=S(=O)(C1CC1)N1CCCn2cnc(COc3cccnc3)c2C1`, with 1.4%. For the molecule `CC(C)N1CCC(N2CCC(C(=O)N(C)C)CC2)CC1`, the cytotoxicity at 10 µM came out at 4.71%.

For the molecule `COCCN1CCc2c(c(COc3cccnc3)nn2C)C1`, the cytotoxicity at 10 µM was -113%. Take `Fc1cnc(N2CCCC3(CCN(Cc4ccco4)C3)C2)nc1` (stereo not drawn): the cytotoxicity at 10 µM is -84.9%. Then `CC(C)NC(=O)N1CCCn2cnc(CO)c2C1`, with -151%; and `CC(c1cn2ccsc2n1)n1cc2[nH]cccc-2c1=O` (stereo not drawn), with -1.97%; and `Cc1cc2cccc(NC(=O)N3CC[C@H]4CC[C@@H](C3)N4C)c2o1`, with 7.89%.
